The subject of the data set is MS2 coat protein. Put plainly: apparent Kd, MS2 coat protein; higher = weaker binding; RNA-MaP array; FMN 200 µM where present. In short, it runs like this: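 Stalled E. coli RNA polymerase transcribed the designs on Illumina sequencing-chip clusters. SNAP-549-labelled MS2 coat protein was titrated from 0.7 or 1.5 nM, doubling to 3 µM, without and then with constant ligand, in 100 mM Tris-HCl pH 7.5, 80 mM KCl, 4 mM MgCl2, BSA, DTT, yeast tRNA and Tween-20. Per-cluster binding curves were fitted to green signal normalised to red-channel RNA signal and control-cluster median Fmax. The apparent Kd is the median of the filtered fits.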

[1] abbreviates: designed as: ON switch for flavin mononucleotide, no ligand.
Where [2] appears, read: ligand present: flavin mononucleotide, designed as: ON switch for flavin mononucleotide.
Setting [3] is: designed as: OFF switch for flavin mononucleotide, no ligand.
The mark [4] stands for this setting: ligand present: flavin mononucleotide, designed as: OFF switch for flavin mononucleotide.

“UGGUACUAGGGAGGAUAUGGGAAGAUACAUGAGGAUCACCCAUGUUUAAGAAUGCCGAGAGGAAACUAGAAGGCCCUAGUACCU”: the apparent Kd (usually the concentration giving half-maximal binding under the conditions of the assay) by setting is: under setting [1], 279 nM; under setting [2], 13.8 nM.

As to “GUCUUGUCAGGAUAUCUUACAUAACAAUCGUAGUUACAAUUGGAGAAGGGACAUGAGGAUCACCCAUGUUAGCC”, the “apparent Kd” value turned out to be 18.7 nM under setting [3] and 21 nM under setting [4].

In the case of “AGGCCGGGAGGAUAUCCAAUAUAUGACAUGAGGAUCACCCAUGUUUCCACUCGUACCUCCGGAGAAGGCCCGGCGA”, the “apparent Kd” value was found to be 21.1 nM under setting [3] and 19.9 nM under setting [4].

Take “CUAAAUUAGUAGAAGGACGGAGAGUAAGAAGUCGUAGGAUAUACAUAAGACAUGAGGAUCACCCAUGUGUGUAUGUUGGGUAUG”: the “apparent Kd” value worked out at 6.54 nM under setting [3] and 6.65 nM under setting [4].

Consider “GGUUGUCAUCGUCAUCCUUUCUGUACAUGAGGAUCACCCAUGUAGGAUAUGCUGCUCUCGGUGUGGCAGAAGGGCGUGUGUCUU”, for which the “apparent Kd” value came to 34.2 nM under setting [3] and 37.6 nM under setting [4].

For the sequence “GGAAAUCAUGUAGGAUAUGCAUGGCGAAGCUACGCAGAAGGACAUGAGGAUCACCCAUGUUAUAGCGUCCGAUAAAGGAUGCAA”, the “apparent Kd” value was found to be 117 nM under setting [3] and 164 nM under setting [4].

On to “AAGAAACAUGAGGAUCACCCAUGUAAAUAAAUCUCAGGAUAUCGUACAUGGAAGAUCUAACGAGAAGGGAGAAGAA”, for which the “apparent Kd” value is, setting by setting: under setting [1], 137 nM; under setting [2], 140 nM.

“GUAGUGCUCAUAGGAUAUCGGGAACGACUUAGACAGGUCGUACAUGAGGAUCACCCAUGUAAAGUCGAGAAGGGUGAUCACGCC”: the “apparent Kd” value under setting [1] was determined as 592 nM and the “apparent Kd” value under setting [2] amounted to 160 nM.

In the case of “CAUUGACGACAAUUACAUGAGGAUCACCCAUGUUUUGGGAUGCAGGAUAUGUGGUAUAUUAAUUAACAGAAGGGCAAUAAUUUU”, the “apparent Kd” value under setting [1] was 34.7 nM.

On to “AAAAUACAUGAGGAUCACCCAUGUUAGGAUAUCCAAGGCCUGACCCUCAAGGUCAGGCGGAGAAGGGAUGUGGU”, for which the “apparent Kd” value runs as follows: under setting [3], 50.4 nM; under setting [4], 51.3 nM.

On to “AAUAUGCAAGGAUAUACAACGUAGCUACGACGGAACGGGCUACAUGAGGAUCACCCAUGUAGAAGGUGCUACGC”, for which the “apparent Kd” value runs as follows: under setting [3], 15.2 nM; under setting [4], 16.7 nM.

Take “CGCUAUUAUGUAGGAUAUACAUUUUUUAUGUAUGUAGAAGGACAUGAGGAUCACCCAUGUAAAUUAAUUUUAAUUAUCUUAGCG”: the “apparent Kd” value runs as follows: under setting [3], 16.4 nM; under setting [4], 13.3 nM.

For the sequence “AAUUAGGUCACAGGAUAUACAUCAUCCAUAGAUGUAGAAGGGUGUCAAAGUAAUAUCUGACAUGAGGAUCACCCAUGUUUCCAC”, the “apparent Kd” value under setting [1] amounted to 23.3 nM and the “apparent Kd” value under setting [2] is 9.28 nM.

As for “CAGCUUUACGAGGAUAUGGAAGGAGUCAACUUGCCAGAAGGUGUAACAUGAGGAUCACCCAUGUGGCCCGUGAC”, the “apparent Kd” value under setting [3] turned out to be 66.1 nM and the “apparent Kd” value under setting [4] was determined as 69.4 nM.

With “GGUACUCAAAGAGUACCAAAACGAACAUGAGGAUCACCCAUGUAGGAUAUGCUACUCAAAGAGUAGCAGAAGGACAUGUGCAGA”, the “apparent Kd” value reads like this: under setting [3], 29.6 nM; under setting [4], 149 nM.

As for “AAGCGAAAGCUAAAAUAUCUAUCAGAGGAUAUUUAUGAUACAUGAGGAUCACCCAUGUGACACUGGGAGAAGGCUGAUAGAUAA”, the “apparent Kd” value was found to be 19.2 nM under setting [1] and 7.5 nM under setting [2].

With “CCUUUGAAGAUCCUAAAUUUCGACAUGAGGAUCACCCAUGUGCAGGAUAUCGUGCCAGUGAUGUGCGAGAAGGGCAGUCUCUGC”, the “apparent Kd” value is, setting by setting: under setting [3], 64.6 nM; under setting [4], 73.9 nM.

Regarding “CAGUACUGAGGAUAUACAUGAGGAUCACCCAUGUGUCCUGGCUAGGAUACUAGCAAAGGUAGAAGGCAGUACUG”, the “apparent Kd” value reads like this: under setting [3], 16.6 nM; under setting [4], 125 nM.

For “UUUAAUAAGUAGAAGGACGGAGAGUAUGAAGUCGUAGGAUAUACAUAAGACAUGAGGAUCACCCAUGUGUGUAUUUUGGGUAUG”, the “apparent Kd” value was determined as 12.8 nM under setting [3] and 13.4 nM under setting [4].

With “UGGUACUACGGAGGAUAUCAUGUGUAAACAUGAGGAUCACCCAUGUCGUACGAGAGUACGGAGAUUGAGAAGGCCGUAGUACCU”, the “apparent Kd” value by setting is: under setting [1], 85.4 nM; under setting [2], 16.7 nM.

Turning to “GGGUACAUCGGAGGAUAUCAUGUAAAUACAUGAGGAUCACCCAUGUCGAUGGAGACAUCGGAGAUUGAGAAGGCCGUUGUACCG”, the “apparent Kd” value by setting is: under setting [1], 168 nM; under setting [2], 9.18 nM.

As to “ACCAGGGAUUCAGGAUAUAUUAGCCGAGGCCGCGUAGAAGGGAAAUCCUGACAUGAGGAUCACCCAUGUCGACCCGCCUUCCAA”, the “apparent Kd” value under setting [1] is 43.3 nM and the “apparent Kd” value under setting [2] amounted to 41.9 nM.

Regarding “UGUCGGAGCAGAGGAUAUUACAUGAGGAUCACCCAUGUAUGAACCAAUAGCUGGAAACACCAAUGUAAGAAGGCUGCUCCGACA”, the “apparent Kd” value under setting [3] came to 19.8 nM and the “apparent Kd” value under setting [4] was 146 nM.

In the case of “UAAUAAUUAUGAGGAUAUAUACAACAUGAGGAUCACCCAUGUACCCAUGUAGUAGAAGGCAUAUUUUUAUUUAAUAAUAUAACU”, the “apparent Kd” value is, setting by setting: under setting [1], 60.4 nM; under setting [2], 27.6 nM.

As for “UAGCUUGAUUCUCGUGUAUACAUGAGGAUCACCCAUGUGACGCAGGAUAUAGGCGUGUUAGUAGCCUAGAAGGGCGAGCAGCGU”, the “apparent Kd” value was found to be 153 nM under setting [3] and 235 nM under setting [4].

As to “AUCAGCUCGUUAGGAUAUACGUCACUGCGUCAGCAGUGUGGUAAGAUCACAUGAGGAUCACCCAUGUAGAAGGGACGAGCUGAU”, the “apparent Kd” value is, setting by setting: under setting [3], 12.8 nM; under setting [4], 94.2 nM.

Consider “CGCGAAAACAUAGGAUAUUGAUACAUGAGGAUCACCCAUGUCAACCAUGAAGCUCGAAUUGUUGACAAGAAGGAUGAGGUCGCG”, for which the “apparent Kd” value is, setting by setting: under setting [1], 77.1 nM; under setting [2], 57.2 nM.

For “UAUAUAUAGUAAGGAUAUGUAUAUAUUUAAUAAACAGAAGGUACUGACAUGAGGAUCACCCAUGUUUUAGUGUGGGCAUGUAGA”, the “apparent Kd” value under setting [3] was determined as 74.1 nM and the “apparent Kd” value under setting [4] was 110 nM.

With “AAGGUGUUAGGAUAUCGGAGUUUGAGGCAGACGGGAAUUUUCGAGAAGGAACAUGAGGAUCACCCAUGUAGUAU”, the “apparent Kd” value is 24.1 nM under setting [3] and 24.8 nM under setting [4].

Regarding “UCGCUGCGAGGAUAUACAUGAGGAUCACCCAUGUGCGGGUCCGGGUCUUUGUCCAUUAGUAGAAGGCGCAGUGA”, the “apparent Kd” value is 305 nM under setting [3] and 82.7 nM under setting [4].

Take “AGCAGACGAGGAUAUAGAUUUGUUAACAUGAGGAUCACCCAUGUGAUCGAUUUUUCAUAUUUAGAAGGUGUCUGCU”: the “apparent Kd” value is, setting by setting: under setting [3], 83.3 nM; under setting [4], 392 nM.

“GCACUGGAUGUAGGAUAUCAGGACGAUAAGUCCUGAGAAGGACAUGAGGAUCACCCAUGUACCUCAAACCAGUGCUAUAAUAUA”: the “apparent Kd” value was 15.1 nM under setting [3] and 30 nM under setting [4].

For the sequence “GCUCUUGUCAAGAAGGGCUCGCGGGACGCUGCAGCAGGAUAUUGACAUGAGGAUCACCCAUGUCGACCGGAACACCAUUGAGGG”, the “apparent Kd” value came out at 22.2 nM under setting [3] and 196 nM under setting [4].

Take “UGAACUAUGUAGAAGGCCCUCAUGAAAAUGAAGGGAGGAUAUACAUGAGGAUCACCCAUGUGAAGAGCAAGAGGGUUUAACAGA”: the “apparent Kd” value came to 149 nM under setting [3] and 172 nM under setting [4].

For “GAACCACAUGAGGAUCACCCAUGUCUAAGAAAUUAAGGAUAUGCACAAAAGGAAAUAACUGCAGAAGGUAAACGAA”, the “apparent Kd” value is, setting by setting: under setting [1], 33.4 nM; under setting [2], 27.4 nM.

With “UGGUACUAGGGAGGAUAUGGGAAGAUACAUGAGGAUCACCCAUGUUCAAGAAUGCCGAGAGGCAACUAGAAGGCCCUAGUACCU”, the “apparent Kd” value reads like this: under setting [1], 928 nM; under setting [2], 46.2 nM.

Consider “CCGAGGCGAGGAUAUACAUGAGGAUCACCCAUGUCUGACCGACGCGCGCCAGGCAUAUGUAGAAGGCGCCGGAA”, for which the “apparent Kd” value under setting [3] was 31.5 nM and the “apparent Kd” value under setting [4] was 138 nM.

Consider “UGCAUGCUAGGAUAUACGAAACAUUAGGGUUCUUUGUAUGAACAUGAGGAUCACCCAUGUAGAAGGAGCGUGCU”, for which the “apparent Kd” value runs as follows: under setting [3], 117 nM; under setting [4], 296 nM.

“AUACUGAGCGUAAGUUACCUGAACAUGAGGAUCACCCAUGUGGAGGAUAUUGACCUAGCAAAGCUCGAGAAGGCCACUGGGAUG”: the “apparent Kd” value is, setting by setting: under setting [3], 24.8 nM; under setting [4], 19.1 nM.

Take “UUAAUGAUGUAAGGAUAUACAUGAGGAUUUCUCGUAGAAGGUACAAGACAUGAGGAUCACCCAUGUGUCGCUCCGUAGAGCGUA”: the “apparent Kd” value is, setting by setting: under setting [1], 288 nM; under setting [2], 302 nM.

In the case of “CCACCUCCUGAGGAUAUUGCAUCACCCGACUGAUAAGAAGGCAGAACAUGAGGAUCACCCAUGUGGGUACUCAC”, the “apparent Kd” value came to 84 nM under setting [3] and 87.1 nM under setting [4].

Turning to “AAGUAUAAGGGCAUUAAACAUGAGGAUCACCCAUGUACAAUAGAGGAUAUGCAUUUUGGUUUAGAGUAGAAGGUUAGAGAAAAU”, the “apparent Kd” value was 28.2 nM under setting [3] and 33.5 nM under setting [4].

As for “AAUCCACAUGAGGAUCACCCAUGUGAGGAUAUGAUACUAUGUACUUCGGUACAUAGUAUCAGAAGGCACAUAAA”, the “apparent Kd” value reads like this: under setting [3], 24.1 nM; under setting [4], 81 nM.

As to “UUUUAACAUGAGGAUCACCCAUGUGAGGAUAUCGAAAUUUAUAUUUAUAUUAAUAAUACGAGAAGGCACAUUUU”, the “apparent Kd” value by setting is: under setting [3], 63 nM; under setting [4], 87 nM.

Take “CUGCCUUAUGUAGGAUAUGCAUAGCGUUGCUAUGCAGAAGGACAUGAGGAUCACCCAUGUAUGUUAUCAAUACAUAUCUGGCAG”: the “apparent Kd” value came out at 16.9 nM under setting [3] and 53.2 nM under setting [4].

“AGAUGACAAAGUCAUCUCGCUCUGACAUGAGGAUCACCCAUGUAGGAUAUAUUACUCAAAGAGUAAUAGAAGGACAUGUGUCUG”: the “apparent Kd” value is 36.3 nM under setting [3] and 115 nM under setting [4].

Regarding “ACAUGAGGAUCACCCAUGUAUACAUAGGAUAUUGAGGAUCAGGGAUGUUUUACAGGAUAUGUCUACAAGAAGGAUGCAAGUACA”, the “apparent Kd” value was 32.7 nM under setting [1] and 29.1 nM under setting [2].

Regarding “GGUCGUCACAUAUACAUGAGGAUCACCCAUGUGAAAACACAUGAGGAUAUGGAUCCUAAUUGGAUCCAGAAGGCAUGGACGACC”, the “apparent Kd” value by setting is: under setting [1], 42.1 nM; under setting [2], 7.63 nM.

The record behind these values is the EternaBench riboswitch data.
